From ChEMBL document CHEMBL4627290, “Synthesis and biological evaluation of chepraecoxin A derivatives as α-glucosidase inhibitors” (Bioorg Med Chem Lett, 2020)

Key:
[1] = Inhibition of alpha-glucosidase (unknown origin) at 500 uM relative to control; conditions: Homo sapiens
How it was run: (§1)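 Single-point screen at 500 μM inhibitor, with acarbose as positive control. Derivatives exceeding 50% inhibition were taken on to a dose-response series at several concentrations to derive IC50. Values are mean ± SD, n = 3.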

[2] = Inhibition of alpha-glucosidase (unknown origin); parameters: species or system Homo sapiens; how it was run: as §1
[3] = Potency index, ratio of chepraecoxinA IC50 to test compound IC50 for inhibition of alpha-glucosidase (unknown origin); conditions: Homo sapiens
[4] = Non-competitve inhibition of alpha-glucosidase (unknown origin) by Dixon-plot analysis; parameters: species or system Homo sapiens
How it was run: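 Kinetic study run at varied substrate concentrations. Inhibition type was assigned from a Lineweaver-Burk plot (Vm and Km compared), and the inhibition constant Ki was read from a Dixon plot.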

SMILES	inhibition [1] [%]	IC50 [2] [µM]	Ratio IC50 [3]	Ki [4] [µM]
C=C1C[C@@]23CC[C@H]4[C@@](C)([C@@H](OC(C)=O)CC[C@@]4(C)C(=O)O)[C@@H]2CC[C@H]1C3	95	274		
CC(=O)O[C@H]1CC[C@@](C)(C(=O)O)[C@H]2CC[C@]34CC(=O)[C@@H](CC[C@H]3[C@]12C)C4	78.8	262		
C[C@H]1C[C@@]23CC[C@H]4[C@@](C)(C(=O)CC[C@@]4(C)C(=O)O)[C@@H]2CC[C@H]1C3	13.2			
CC(=O)O[C@H]1CC[C@@](C)(C(=O)O)[C@H]2CC[C@@]34C[C@H](CC[C@H]3[C@]12C)[C@@](O)(CO)C4	7.5			
C=C1C[C@@]23CC[C@H]4[C@@](C)([C@@H](OC(C)=O)CC[C@@]4(C)C(=O)OC)[C@@H]2CC[C@H]1C3	45.4			
CCCC(=O)O[C@H]1CC[C@@](C)(C(=O)O)[C@H]2CC[C@@]34C[C@H](CC[C@H]3[C@]12C)[C@@H](C)C4	98	48.4		
CC(=O)O[C@H]1CC[C@@](C)(C(=O)O)[C@H]2CC[C@@]34C[C@H](CC[C@H]3[C@]12C)[C@@]1(CO1)C4	9.6			
COC(=O)[C@]1(C)CC[C@H](OC(C)=O)[C@@]2(C)[C@@H]3CC[C@H]4C[C@@]3(CC[C@@H]21)C[C@@H]4C	11.4			
C=C1C[C@@]23CC[C@H]4[C@@](C)(/C(=N/O)CC[C@@]4(C)C(=O)O)[C@@H]2CC[C@H]1C3	77.2	330		
CCCCC/C=C/C(=O)O[C@H]1CC[C@@](C)(C(=O)O)[C@H]2CC[C@@]34C[C@H](CC[C@H]3[C@]12C)[C@@H](C)C4	91.8	16.9	17	
C[C@H]1C[C@@]23CC[C@H]4[C@@](C)([C@@H](OC(=O)CCC(=O)O)CC[C@@]4(C)C(=O)O)[C@@H]2CC[C@H]1C3	17.8			
CCCCCCCC(=O)O[C@H]1CC[C@@](C)(C(=O)O)[C@H]2CC[C@@]34C[C@H](CC[C@H]3[C@]12C)[C@@H](C)C4	95.5	22.8		
C[C@H]1C[C@@]23CC[C@H]4[C@@](C)([C@@H](OC(=O)C5CCCCC5)CC[C@@]4(C)C(=O)O)[C@@H]2CC[C@H]1C3		16.1	17	19.4
C=C1C(=O)[C@@]23CC[C@H]4[C@@](C)([C@@H](OC(C)=O)CC[C@@]4(C)C(=O)O)[C@@H]2CC[C@H]1C3	18.6			
CCCCCCCCCCCCCCCCCC(=O)O[C@H]1CC[C@@](C)(C(=O)O)[C@H]2CC[C@@]34C[C@H](CC[C@H]3[C@]12C)[C@@H](C)C4	94.2	32		
C[C@H]1C[C@@]23CC[C@H]4[C@@](C)([C@@H](OC(=O)/C=C/c5ccccc5)CC[C@@]4(C)C(=O)O)[C@@H]2CC[C@H]1C3		17.1	17	
C[C@H]1C[C@@]23CC[C@H]4[C@](C)([C@@H]2CC[C@H]1C3)[C@@H](O)CC[C@@]4(C)C(=O)O	17.3			
C=C1[C@H]2CC[C@@H]3[C@@](CC[C@H]4[C@@]3(C)[C@@H](OC(C)=O)CC[C@@]4(C)C(=O)O)(C2)[C@H]1O	22.1			
C[C@H]1O[C@H](O[C@H]2[C@H](O)[C@@H](O)[C@@H](O[C@H]3[C@H](O)[C@@H](O)C(O)O[C@@H]3CO)O[C@@H]2CO)[C@H](O)[C@@H](O)[C@@H]1N[C@H]1C=C(CO)[C@@H](O)[C@H](O)[C@H]1O (stereo not given in full) [ACARBOSE]	79.8	130		
C[C@H]1C[C@@]23CC[C@H]4[C@@](C)([C@@H](OC(=O)c5cccnc5)CC[C@@]4(C)C(=O)O)[C@@H]2CC[C@H]1C3	93	71.4		
C=C1C[C@@]23CC[C@H]4[C@](C)([C@@H]2CC[C@H]1C3)[C@@H](O)CC[C@@]4(C)C(=O)O	52	538		
C[C@H]1C[C@@]23CC[C@H]4[C@@](C)([C@@H](OC(=O)c5ccccc5)CC[C@@]4(C)C(=O)O)[C@@H]2CC[C@H]1C3		45.4		
CC(=O)O[C@H]1CC[C@@](C)(C(=O)O)[C@H]2CC[C@@]34C[C@H](CC[C@H]3[C@]12C)[C@@H](C)C4	98.4	146	2	
C=C1C[C@@]23CC[C@H]4[C@@](C)(C(=O)CC[C@@]4(C)C(=O)O)[C@@H]2CC[C@H]1C3	19.4			
